Test results published in ChEMBL document CHEMBL1123945, “Dimethylsulfonium and thiolanium analogues of the muscarinic agent oxotremorine” (J Med Chem, 1988).

What was measured:
Mus musculus = experiment: Sialalogic activity was measured in mice after intravenous administration; type: functional
Method in brief: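 Male Swiss-Webster mice (24–30 g). Drugs in 0.9% NaCl given iv in the tail. Salivation was scored by blotting the mouth onto absorbent tissue during the first 10 min. ED50 by the up-and-down method, six or more animals per determination.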

Cavia porcellus [1] = species: Cavia porcellus; experiment: Relative efficacy of compound was determined in guinea pig iluem; type: functional
Cavia porcellus [2] = species: Cavia porcellus; experiment: In vitro muscarinic activity was measured on isolated guinea pig urinary bladder; type: functional
Method in brief: (§1)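 Guinea pig urinary bladder strips in Tyrode solution pH 7.4, 37 °C, containing 0.3 mM hexamethonium. Isotonic recording at 1 g tension. Cumulative concentration–response curves, concentration raised stepwise by a factor of 3.16.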

[3] = target: T1, Muscarinic acetylcholine receptor (Rattus norvegicus) (UniProt P08482+P08483+P08485+P08911+P10980); experiment: Percentage of high affinity sites was determined in rat cerebral cortex; type: tissue-based
Cavia porcellus [4] = species: Cavia porcellus; experiment: In vitro muscarinic activity was measured on isolated guinea pig ileum; type: functional
Method in brief: (§2)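 Guinea pig ileum segments in Tyrode solution pH 7.4, 37 °C, with 0.3 mM hexamethonium. Isotonic contractions at 1 g tension. Cumulative concentration–response curves, concentration raised stepwise by a factor of 2.15. Means ± SE over tissues.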

Cavia porcellus [5] = species: Cavia porcellus; experiment: Relative efficacy of compound was determined in guinea pig urinary bladder; type: functional
Cavia porcellus [6] = species: Cavia porcellus; experiment: Dissociation constant of the drug-receptor complex was measured in guinea pig ileum; type: functional
[7] = target: Muscarinic acetylcholine receptor; experiment: Binding affinity to Muscarinic acetylcholine receptor in rat cerebral cortex; type: tissue-based
[8] = (§3) Acute toxicity was measured in mice; type: organism-based; details: mouse, in vivo
Method in brief: (§4)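 Male Swiss-Webster mice, 24-30 g. Drug dissolved in 0.9% NaCl, given iv in the tail. LD50 estimated by the up-and-down method, using six or more animals per determination. Mortality counted at 1 h.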

[9] = Equipotent molar ratio measured on frog rectus abdominis; type: functional, Rectus abdominis muscle
Method in brief: (§5)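 Frog rectus abdominis in aerated Clark-Ringer solution pH 7.4 at 22 °C. Noncumulative concentration–response curves, 5 min exposure per concentration. Isotonic contractions recorded.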

[10] = target: T1, Muscarinic acetylcholine receptor (Rattus norvegicus); experiment: Low affinity dissociation constant to Muscarinic acetylcholine receptor in rat cerebral cortex; type: tissue-based
[11] = target: T1, Muscarinic acetylcholine receptor (Rattus norvegicus); experiment: High affinity dissociation constant to Muscarinic acetylcholine receptor in rat cerebral cortex; type: tissue-based
Cavia porcellus [12] = species: Cavia porcellus; experiment: Dissociation constant of the drug-receptor complex was measured in guinea pig urinary bladder; type: functional
[13] = In vitro nicotinic activity was measured on frog rectus abdominis; type: functional, tissue-based, Rectus abdominis muscle; method in brief: as §5
[14] = The equipotent molar ratio (EPMR) relative to oxotremorine on isolated guinea urinary bladder; type: functional; details: in the assay text read “relative to carbachol” for “relative to oxotremorine”; method in brief: as §1
[15] = The equipotent molar ratio (EPMR) relative to oxotremorine on isolated guinea pig; type: functional; details: in the assay text read “relative to carbachol” for “relative to oxotremorine”; method in brief: as §2
[16] = as §3; details: mouse, in vivo; method in brief: as §4
Cavia porcellus [17] = species: Cavia porcellus; experiment: Relative efficacy of compound was determined was determined in guinea pig bladder; type: functional
[18] = Ratio of equipotent molar ratio (EPMR) of frog rectus to EPMR of guinea pig ileum; type: functional
[19] = Equipotent molar ratio (EPMR) was measured on frog rectus abdominis; type: functional, Rectus abdominis muscle; method in brief: as §5

C[N+](C)(C)CC#CCN1CCCC1=O.[I-] [OXOTREMORINE METHIODIDE]
ED50 (Mus musculus): 0.058 µmol/kg
Efficacy (Cavia porcellus [1]): 0.95
EC50 (Cavia porcellus [2]): 0.37 µM
Binding [3]: 31.3%
EC50 (Cavia porcellus [4]): 0.023 µM
Efficacy (Cavia porcellus [5]): 0.88
Kd (Cavia porcellus [6]): 2.9 µM
IC50 [7]: 1.2 µM
LD50 [8]: 1 µmol/kg
Ratio [9]: 2.1
KL [10]: 5.4 µM
KH [11]: 0.019 µM
Kd (Cavia porcellus [12]): 4.3 µM

O=C1CCCN1CC#CC[S+]1CCCC1.[Cl-]
ED50 (Mus musculus): 0.35 µmol/kg
Efficacy (Cavia porcellus [1]): 0.054
EC50 (Cavia porcellus [2]): 1.2 µM
Binding [3]: 37%
EC50 (Cavia porcellus [4]): 0.25 µM
EC50 [13]: 5 µM
Ratio [14]: 2.3
Efficacy (Cavia porcellus [5]): 0.057
Kd (Cavia porcellus [6]): 1.3 µM
IC50 [7]: 0.31 µM
LD50 [8]: 2.2 µmol/kg
Ratio [9]: 1.4
KL [10]: 0.99 µM
Ratio [15]: 2.1
KH [11]: 0.069 µM
Kd (Cavia porcellus [12]): 1.1 µM

C[N+](C)(C)CCOC(N)=O.[Cl-] [CARBACHOL]
ED50 (Mus musculus): 0.083 µmol/kg
Efficacy (Cavia porcellus [1]): 1
LD50 [16]: 1.7 µmol/kg
EC50 [13]: 3.8 µM
Efficacy (Cavia porcellus [5]): 1

O=C1CCC(=O)N1CC#CC[S+]1CCCC1.[Cl-]
Efficacy (Cavia porcellus [1]): 0.0061
EC50 (Cavia porcellus [4]): 7.9 µM
EC50 [13]: 66.2 µM
Kd (Cavia porcellus [6]): 7.5 µM
IC50 [7]: 3.3 µM
LD50 [8]: 3.5 µmol/kg
Ratio [9]: 18
Ratio [15]: 81
Kd (Cavia porcellus [12]): 13.1 µM

C[S+](C)CC#CCN1CCCC1=O.[Cl-]
ED50 (Mus musculus): 0.024 µmol/kg
Efficacy (Cavia porcellus [1]): 0.41
EC50 (Cavia porcellus [2]): 0.2 µM
Binding [3]: 28.4%
EC50 (Cavia porcellus [4]): 0.029 µM
EC50 [13]: 29 µM
Ratio [14]: 0.32
Kd (Cavia porcellus [6]): 1.5 µM
Efficacy (Cavia porcellus [17]): 0.48
IC50 [7]: 0.8 µM
LD50 [8]: 2.8 µmol/kg
Ratio [18]: 33.8
KL [10]: 2.2 µM
Ratio [15]: 0.24
Ratio [19]: 8.1
KH [11]: 0.011 µM
Kd (Cavia porcellus [12]): 1.3 µM

C[S+](C)CC#CCN1C(=O)CCC1=O.[Cl-]
ED50 (Mus musculus): 0.48 µmol/kg
Efficacy (Cavia porcellus [1]): 0.11
EC50 (Cavia porcellus [2]): 1.7 µM
Binding [3]: 27.4%
EC50 (Cavia porcellus [4]): 0.41 µM
EC50 [13]: 2600 µM
Ratio [14]: 3.7
Efficacy (Cavia porcellus [5]): 0.15
Kd (Cavia porcellus [6]): 6.9 µM
IC50 [7]: 5.4 µM
LD50 [8]: 70 µmol/kg
Ratio [9]: 692
KL [10]: 12.7 µM
Ratio [15]: 4.1
KH [11]: 0.19 µM
Kd (Cavia porcellus [12]): 5.9 µM
